Measured values from ChEMBL document CHEMBL2169835, “Flavonoid dimers as novel, potent antileishmanial agents” (J Med Chem, 2012).

Legend:
[1] = Therapeutic index, ratio of IC50 for mouse Peritoneal macrophages to IC50 for SSG-resistant Leishmania donovani 39 amastigote infected in mouse peritoneal macrophages; settings: read-out: Ratio IC50
[2] = Cytotoxicity against mouse Peritoneal macrophages cells after 72 hrs by MTS assay; type: cell-based; settings: Peritoneal macrophage cell
Summary of the method: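 Primary mouse peritoneal elicited macrophages were seeded at 2 × 10^4 cells per well in DMEM with 10% heat-inactivated FBS. They were exposed to graded doses for 72 h at 37 °C in 5% CO2. Survival was read by MTS/PMS tetrazolium reduction (OD 490 nm) relative to untreated control. The IC50 was the concentration halving OD. Results are mean ± SEM of 1–4 independent experiments.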

Leishmania donovani [3] = test: Antimicrobial activity against SSG-resistant Leishmania donovani 39 amastigote infected in mouse peritoneal macrophages assessed as inhibition of parasite growth after 72 hrs by Giemsa staining method; type: functional, organism-based; settings: Leishmania donovani, 39, 72 h
Summary of the method: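 Mouse peritoneal elicited macrophages were seeded on coverslips at 1 × 10^5 cells per well in DMEM with 10% heat-inactivated FBS and left to attach overnight. They were infected overnight with late-log Ld39 promastigotes (parasite:macrophage 20:1) at 37 °C, 5% CO2, then washed. Compounds were applied for 72 h at 37 °C. Giemsa-stained amastigotes per 100 macrophages gave IC50; N = 1−3.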

Leishmania donovani [4] = test: Antimicrobial activity against SSG-resistant Leishmania donovani 39 promastigote assessed as inhibition of parasite growth after 72 hrs by MTS assay; type: functional, organism-based; settings: Leishmania donovani, 39, 72 h
Summary of the method: (§1)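 Promastigotes were grown in Schneider's medium pH 6.9 with 10% heat-inactivated FBS at 27 °C, seeded at 1 × 10^5 per well, and exposed to serial concentrations for 72 h at 27 °C. Compounds were in DMSO (≤1% final) or water. MTS:PMS (20:1) was added for 4 h, then OD490 was read. Survival was % of untreated control; IC50 = concentration halving OD; N = 1−4.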

Leishmania donovani [5] = test: Antimicrobial activity against wild-type Leishmania donovani AG83 promastigote assessed as inhibition of parasite growth after 72 hrs by MTS assay; type: functional, organism-based; settings: AG83, 72 h
Summary of the method: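 Promastigotes were grown in Schneider's medium pH 6.9 with 10% heat-inactivated FBS at 27 °C, seeded at 1 × 10^5 per well, and exposed to serial concentrations for 72 h at 27 °C. Compounds were in DMSO (≤1% final) or water. MTS:PMS (20:1) was added for 4 h, then OD490 was read.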

[6] = Therapeutic index, ratio of IC50 for mouse Peritoneal macrophages to IC50 for SSG-resistant Leishmania donovani 39 promastigote; settings: read-out: Ratio IC50
Summary of the method: (§2)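 Index is PEM cytotoxicity IC50 over promastigote IC50. For PEM, cells were seeded at 2 × 10^4 per well in supplemented DMEM, given graded doses for 72 h at 37 °C, 5% CO2, and read by MTS survival.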

[7] = Therapeutic index, ratio of IC50 for mouse Peritoneal macrophages to IC50 for pentamidine-resistant Leishmania donovani AG83PentR50 promastigote; settings: read-out: Ratio IC50; summary of the method: as §2
[8] = Therapeutic index, ratio of IC50 for mouse PEM cells to IC50 for wild-type Leishmania donovani AG83 promastigote; type: cell-based; settings: read-out: Ratio IC50; summary of the method: as §2
RAW264.7 = test: Cytotoxicity against mouse RAW264.7 cells after 72 hrs by MTS assay; type: cell-based; settings: RAW264.7, 72 h
Summary of the method: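 RAW 264.7 murine macrophage line was plated at 1 × 10^4 cells per well in supplemented DMEM. Cells received a graded compound series for 72 h at 37 °C, 5% CO2, with a maximum of 1% DMSO. Viability was measured by MTS with PMS coupling at OD 490 nm, as percent of untreated control. The IC50 was the concentration reducing OD by half, given as mean ± SEM, N = 1–4.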

Leishmania donovani [9] = test: Antimicrobial activity against pentamidine-resistant Leishmania donovani AG83PentR50 promastigote assessed as inhibition of parasite growth after 72 hrs by MTS assay; type: functional, organism-based; settings: AG83PentR50, 72 h; summary of the method: as §1
Leishmania donovani [10] = test: Antimicrobial activity against axenically grown Leishmania donovani amastigotes; type: functional, organism-based

IC50 (Leishmania donovani [10]) [µM]	Compound	selectivity ratio [1]	IC50 [2] [µM]	IC50 (Leishmania donovani [3]) [µM]	IC50 (Leishmania donovani [4]) [µM]	IC50 (Leishmania donovani [5]) [µM]	selectivity ratio [6]	selectivity ratio [7]	selectivity ratio [8]	IC50 (RAW264.7) [µM]	IC50 (Leishmania donovani [9]) [µM]
	O=c1cc(-c2ccc(OCCN(CCOc3ccc(-c4cc(=O)c5ccccc5o4)cc3)Cc3ccncc3)cc2)oc2ccccc12	> 10	> 58	5.8	> 50	1.4					
	O=c1cc(-c2ccc(OCCOCCN(CCOCCOc3ccc(-c4cc(=O)c5ccccc5o4)cc3)Cc3ccnc(Br)c3)cc2)oc2ccccc12	> 10	> 100	> 10	> 50	1.8					
	NC[C@@H]1O[C@H](O[C@H]2[C@@H](O)[C@H](O[C@@H]3[C@@H](O)[C@H](N)C[C@H](N)[C@H]3O[C@H]3O[C@H](CO)[C@@H](O)[C@H](O)[C@H]3N)O[C@@H]2CO)[C@H](N)[C@@H](O)[C@@H]1O [PAROMOMYCIN]	> 2.4	> 100	41	24.5	62.6	> 4.1	> 1.2	> 1.6	> 100	85.5
	N#Cc1cc(CN(CCOCCOc2ccc(-c3cc(=O)c4ccccc4o3)cc2)CCOCCOc2ccc(-c3cc(=O)c4ccccc4o3)cc2)ccn1	> 12.1	> 92	7.6	> 50	1.1					
	O=c1cc(-c2ccc(OCCOCCN(CCOCCOc3ccc(-c4cc(=O)c5ccccc5o4)cc3)Cc3ccncc3Br)cc2)oc2ccccc12	> 13.1	> 100	> 7.6	> 50	0.65					
	O=c1c(OCCOCCN(CCOCCOc2c(-c3ccccc3)oc3ccccc3c2=O)Cc2ccncc2)c(-c2ccccc2)oc2ccccc12	> 10.6	> 33	3.1	3.1	2.5					
	COc1cc(-c2cc(=O)c3ccccc3o2)ccc1OCCOCCN(CCOCCOc1ccc(-c2cc(=O)c3ccccc3o2)cc1OC)Cc1ccncc1		2.7		0.69	0.63					
8.2	COc1ccc(-c2cc(=O)c3c(O)cc(O)c(-c4cc(-c5cc(=O)c6c(O)cc(OC)cc6o5)ccc4OC)c3o2)cc1 [SCIADOPITISIN]										
2.7	COc1ccc(-c2cc(=O)c3c(O)cc(O)cc3o2)cc1-c1c(O)cc(O)c2c(=O)cc(-c3ccc(O)cc3)oc12 [BILOBETIN]										
	C[C@@H]1[C@H](O)[C@@H](C)/C=C/C=C/C=C/C=C/C=C/C=C/C=C/[C@H](O[C@@H]2O[C@H](C)[C@@H](O)[C@H](N)[C@@H]2O)C[C@@H]2O[C@](O)(C[C@@H](O)C[C@@H](O)[C@H](O)CC[C@@H](O)C[C@@H](O)CC(=O)O[C@H]1C)C[C@H](O)[C@H]2C(=O)O [AMPHOTERICIN B]	119	7.4	0.062	0.095	0.09	77.9	145	82.2	12	0.051
	O=c1cc(-c2ccc(OCCOCCN(CCOCCOc3ccc(-c4cc(=O)c5ccccc5o4)cc3)Cc3cccnc3)cc2)oc2ccccc12	13.8	33.1	2.4	0.98	0.56					
	CCCCCCCCCCCCCCCCOP(=O)([O-])OCC[N+](C)(C)C [MILTEFOSINE]		75.3	16	17.3					20	9.3
	O=c1cc(-c2ccc(OCCOCCN(CCOCCOc3ccc(-c4cc(=O)c5ccccc5o4)cc3)Cc3ccccn3)cc2)oc2ccccc12	> 8	> 33	4.1	4.2	5				53	
	Cc1c(-c2ccc(OCCOCCOCCOCCOCCOCCOc3ccc(-c4oc5ccccc5c(=O)c4C)cc3)cc2)oc2ccccc2c1=O				2.8	1.9				2.3	2.5
	O=c1cc(-c2ccccc2OCCOCCN(CCOCCOc2ccccc2-c2cc(=O)c3ccccc3o2)Cc2ccncc2)oc2ccccc12	> 1.6	> 11	7	4	2.3					
2.8	COc1cc(O)c2c(=O)cc(-c3ccc(OC)c(-c4c(O)cc(O)c5c(=O)cc(-c6ccc(O)cc6)oc45)c3)oc2c1 [GINKGETIN]										

IC50 (Leishmania donovani [10]) [µM]	Compound	selectivity ratio [1]	IC50 [2] [µM]	IC50 (Leishmania donovani [3]) [µM]	IC50 (Leishmania donovani [4]) [µM]	IC50 (Leishmania donovani [5]) [µM]	selectivity ratio [6]	selectivity ratio [7]	selectivity ratio [8]	IC50 (RAW264.7) [µM]	IC50 (Leishmania donovani [9]) [µM]
	O=c1cc(-c2ccc(OCCOCCN(CCOCCOc3ccc(-c4cc(=O)c5cc(F)ccc5o4)cc3)Cc3ccncc3)cc2)oc2ccc(F)cc12	> 32.3	> 100	3.1	0.36	0.31					
	O=c1cc(-c2ccc(OCCOCCOCCOCCOCCOCCOCCOc3ccc(-c4cc(=O)c5ccccc5o4)cc3)cc2)oc2ccccc12				10.3	6.2				4.8	7.3
	O=c1cc(-c2ccc(OCCOCCOCCOCCOCCOCCOCCOCCOCCOc3ccc(-c4cc(=O)c5ccccc5o4)cc3)cc2)oc2ccccc12				8.6	9.4				8.1	10.6
	O=c1cc(-c2ccc(OCCOCCNCCOCCOc3ccc(-c4cc(=O)c5ccccc5o4)cc3)cc2)oc2ccccc12				2.3	3.3				2.1	1.1
	O=c1cc(-c2ccc(OCCOCCOCCOCCOCCOc3ccc(-c4cc(=O)c5c(O)cc(O)cc5o4)cc3)cc2)oc2cc(O)cc(O)c12				1.8	2.3				> 200	2.6
	O=c1cc(-c2ccc(OCCOCCOCCOc3ccc(-c4cc(=O)c5ccccc5o4)cc3)cc2)oc2ccccc12				> 24	> 24				> 95	> 24
	Cc1ccc2c(=O)cc(-c3ccc(OCCOCCOCCOCCOCCOCCOc4ccc(-c5cc(=O)c6ccc(C)cc6o5)cc4)cc3)oc2c1				5.3	6.7				5.3	4.1
	O=c1cc(-c2ccc(OCCOCCN(CCOCCOc3ccc(-c4cc(=O)c5ccccc5o4)cc3)Cc3ccncn3)cc2)oc2ccccc12	> 23.6	> 33	1.4	0.58	0.44					
	CC(C)(C)OC(=O)N(CCOCCOc1ccc(-c2cc(=O)c3ccccc3o2)cc1)CCOCCOc1ccc(-c2cc(=O)c3ccccc3o2)cc1				1.6	3.2				> 100	1.1
	COc1c(-c2ccc(OCCOCCN(CCOCCOc3ccc(-c4oc5ccccc5c(=O)c4OC)cc3)Cc3ccncc3)cc2)oc2ccccc2c1=O	> 9.6	> 50	5.2	0.98	0.98					
	Cc1ccc2c(=O)cc(-c3ccc(OCCOCCOCCOCCOCCOc4ccc(-c5cc(=O)c6ccc(C)cc6o5)cc4)cc3)oc2c1				7.9	4.4				> 80	3.8
	O=c1cc(-c2ccc(OCCOCCOCCOCCOCCOc3ccc(-c4cc(=O)c5ccc(F)cc5o4)cc3)cc2)oc2cc(F)ccc12				4.8	4.1				> 100	3.7
7.2	O=c1cc(-c2ccc(Oc3c(O)cc(O)c4c(=O)cc(-c5ccc(O)cc5)oc34)cc2)oc2cc(O)cc(O)c12 [LANAROFLAVONE]										
	O=c1cc(-c2ccc(OCCOCCOCCOCCOc3ccc(-c4cc(=O)c5ccccc5o4)cc3)cc2)oc2ccccc12				> 24	> 24				> 100	> 24
	Cc1ccc2oc(-c3ccc(OCCOCCOCCOCCOCCOc4ccc(-c5cc(=O)c6cc(C)ccc6o5)cc4)cc3)cc(=O)c2c1				4.3	> 24				> 100	> 24
	O=c1cc(-c2cccc(OCCOCCN(CCOCCOc3cccc(-c4cc(=O)c5ccccc5o4)c3)Cc3ccncc3)c2)oc2ccccc12	> 21.7	> 50	2.3	0.44	0.19					
